Reference: article PMC9256809 (Molecular Cancer Therapeutics, 2022)

Legend:
Ba/F3 cells FLT3- ITD = experiment: Antiproliferative assay in Ba/F3 cells transfected with FLT3 variants; type: cell-based, mouse; conditions: for IC50: Mus musculus, BaF3
[1] = test system: Ba/F3 cells FLT3-ITD + F691L; experiment: as above; type: cell-based; conditions: Mus musculus, BaF3
[2] = test system: Ba/F3 cells FLT3-ITD + D835Y; experiment: as above; type: cell-based; conditions: Mus musculus, BaF3
Ba/F3 cells FLT3 D835Y = experiment: as above; type: cell-based; conditions: Mus musculus, BaF3
[3] = test system: relapsed or refractory FLT3-mutated AML; conditions: FLT3 inhibitor-naïve patients with relapsed or refractory FLT3-mutated AML; cited from earlier work
[4] = Phase I trial tolerability; type: in vivo, patients with AML and MDS/MPN; conditions: doses that yield plasma concentrations up to 1 μmol/L
CYP3A5 = CYP3A5 (Homo sapiens, UniProt P20815); experiment: Metabolism studies; type: in vitro ADME
Sequence of CYP3A5 (P20815 whole entry): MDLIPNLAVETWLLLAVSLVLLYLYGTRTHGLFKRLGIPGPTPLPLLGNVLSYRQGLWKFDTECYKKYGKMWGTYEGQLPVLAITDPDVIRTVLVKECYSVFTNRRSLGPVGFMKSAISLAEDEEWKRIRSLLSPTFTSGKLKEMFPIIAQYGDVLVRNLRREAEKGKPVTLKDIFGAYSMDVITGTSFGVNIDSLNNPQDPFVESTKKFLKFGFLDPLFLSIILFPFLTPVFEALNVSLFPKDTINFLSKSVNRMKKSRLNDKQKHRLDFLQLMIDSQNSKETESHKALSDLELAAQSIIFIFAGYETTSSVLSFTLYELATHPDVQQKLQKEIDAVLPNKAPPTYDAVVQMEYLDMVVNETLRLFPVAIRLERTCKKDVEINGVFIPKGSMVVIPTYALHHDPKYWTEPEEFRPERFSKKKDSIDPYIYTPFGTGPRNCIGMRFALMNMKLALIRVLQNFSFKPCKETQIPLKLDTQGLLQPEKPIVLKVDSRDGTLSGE

ERBB = ERBB (Homo sapiens, UniProt P04626); experiment: RBC enzymatic assay, ATP at Km; type: biochemical
Sequence of ERBB (P04626 23-1255): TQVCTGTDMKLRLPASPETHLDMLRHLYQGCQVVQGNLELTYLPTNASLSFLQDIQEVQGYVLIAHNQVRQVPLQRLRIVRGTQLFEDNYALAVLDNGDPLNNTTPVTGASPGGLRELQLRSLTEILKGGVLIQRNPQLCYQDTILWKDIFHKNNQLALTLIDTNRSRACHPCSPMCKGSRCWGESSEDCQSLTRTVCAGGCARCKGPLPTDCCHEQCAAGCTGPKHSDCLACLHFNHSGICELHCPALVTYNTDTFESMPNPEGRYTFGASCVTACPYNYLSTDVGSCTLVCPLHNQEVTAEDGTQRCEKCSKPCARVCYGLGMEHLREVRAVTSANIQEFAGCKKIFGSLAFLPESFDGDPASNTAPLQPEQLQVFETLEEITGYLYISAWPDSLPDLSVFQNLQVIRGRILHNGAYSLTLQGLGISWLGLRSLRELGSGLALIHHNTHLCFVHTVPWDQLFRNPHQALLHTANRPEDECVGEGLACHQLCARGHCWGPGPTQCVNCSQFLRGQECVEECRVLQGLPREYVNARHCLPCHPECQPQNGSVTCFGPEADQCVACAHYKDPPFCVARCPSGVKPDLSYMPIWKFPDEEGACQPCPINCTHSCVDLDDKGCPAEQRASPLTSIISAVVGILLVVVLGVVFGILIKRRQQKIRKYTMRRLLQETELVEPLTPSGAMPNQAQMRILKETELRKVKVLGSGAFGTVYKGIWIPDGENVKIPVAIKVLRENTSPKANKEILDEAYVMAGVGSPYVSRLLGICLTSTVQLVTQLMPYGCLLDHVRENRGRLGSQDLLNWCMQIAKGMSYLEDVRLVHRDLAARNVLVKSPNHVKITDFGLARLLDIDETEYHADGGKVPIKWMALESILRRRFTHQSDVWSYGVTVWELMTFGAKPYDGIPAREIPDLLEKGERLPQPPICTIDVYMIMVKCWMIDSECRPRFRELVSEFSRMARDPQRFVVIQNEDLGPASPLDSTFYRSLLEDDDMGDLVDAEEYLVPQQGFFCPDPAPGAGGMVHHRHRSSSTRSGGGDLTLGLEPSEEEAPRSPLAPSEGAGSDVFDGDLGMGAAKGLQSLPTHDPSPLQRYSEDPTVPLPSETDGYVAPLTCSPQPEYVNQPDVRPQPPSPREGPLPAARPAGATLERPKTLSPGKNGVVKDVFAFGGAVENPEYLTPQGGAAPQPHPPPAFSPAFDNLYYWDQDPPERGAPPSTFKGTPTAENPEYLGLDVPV
Summary of the method: (§1)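 Recombinant kinases were assayed with ATP at each kinase's Km, and IC50 values were determined.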

[5] = 28-day GLP repeat-dose toxicology study; type: in vivo; conditions: dogs, up to highest dose tested of 600 mg/kg orally
[6] = test system: MV4–11 FLT3-ITD xenograft; experiment: MV4–11 subcutaneous xenograft study; type: in vivo, BALB/c nu/nu mice
[7] = Cardiovascular study in dogs; type: in vivo
MOLM-13 = experiment: Antiproliferative assay; type: cell-based; conditions: Homo sapiens, MOLM-13, 72 h, read-out: Mean IC50
Summary of the method: (§2)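 Human AML lines from ATCC or DSMZ, STR-authenticated, mycoplasma-tested every 2 months and grown in source-recommended medium. Cells were exposed in four replicates to increasing concentrations of test compound for 72 h. Proliferation was read with the CellTiter 96 AQueous One (MTS) reagent.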

FLT3 D833Q (TKD) = FLT3 D833Q (TKD) (Homo sapiens, UniProt P36888); experiment: DiscoverX KINOMEscan competition binding
Sequence of FLT3 D833Q (TKD) (P36888 610-943, stated change not applied): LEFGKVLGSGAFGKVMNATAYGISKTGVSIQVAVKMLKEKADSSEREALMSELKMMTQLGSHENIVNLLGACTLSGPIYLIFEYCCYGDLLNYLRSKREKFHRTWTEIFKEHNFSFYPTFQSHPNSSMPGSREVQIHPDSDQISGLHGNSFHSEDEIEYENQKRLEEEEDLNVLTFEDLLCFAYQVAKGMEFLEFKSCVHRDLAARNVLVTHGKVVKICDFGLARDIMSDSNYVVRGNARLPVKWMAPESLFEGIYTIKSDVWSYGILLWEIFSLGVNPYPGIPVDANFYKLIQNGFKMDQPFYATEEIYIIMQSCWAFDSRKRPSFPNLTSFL

HEL92.1.7 = experiment: Antiproliferative assay; type: cell-based; conditions: Homo sapiens, HEL 92.1.7, 72 h, read-out: Mean IC50
Summary of the method: as §2

[8] = test system: phosphorylation of ERK1/2; experiment: Western blot analysis of kinase inhibition; type: cell-based; conditions: Fig. 2B
Summary of the method: (§3)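 Cells were exposed to vehicle DMSO or a concentration range of test compound for 1 or 24 h, then lysed. Blots were probed for total and phosphorylated FLT3 (pY589/591), STAT5 (pY694) and ERK1/2 (pT202/204). Images are representative of 3 biological repeats.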

[9] = test system: primary mononuclear cells from patients with AML; experiment: Ex vivo cell viability assay; type: cell-based; conditions: Homo sapiens, read-out: median IC50, 186 primary samples from patients with AML
EOL-1 = experiment: Antiproliferative assay; type: cell-based; conditions: Homo sapiens, EOL1, 72 h, read-out: Mean IC50
Summary of the method: as §2

THP-1 = experiment: Antiproliferative assay; type: cell-based; conditions: Homo sapiens, THP-1, 72 h, read-out: Mean IC50
Summary of the method: as §2

phosphorylation of STAT5 = experiment: Western blot analysis of kinase inhibition; type: cell-based; conditions: Fig. 2B
Summary of the method: as §3

FLT3-ITD = FLT3-ITD (Homo sapiens, UniProt P36888); experiment: RBC enzymatic assay, ATP at Km; type: biochemical
Sequence of FLT3-ITD (P36888 564-993, change not shown): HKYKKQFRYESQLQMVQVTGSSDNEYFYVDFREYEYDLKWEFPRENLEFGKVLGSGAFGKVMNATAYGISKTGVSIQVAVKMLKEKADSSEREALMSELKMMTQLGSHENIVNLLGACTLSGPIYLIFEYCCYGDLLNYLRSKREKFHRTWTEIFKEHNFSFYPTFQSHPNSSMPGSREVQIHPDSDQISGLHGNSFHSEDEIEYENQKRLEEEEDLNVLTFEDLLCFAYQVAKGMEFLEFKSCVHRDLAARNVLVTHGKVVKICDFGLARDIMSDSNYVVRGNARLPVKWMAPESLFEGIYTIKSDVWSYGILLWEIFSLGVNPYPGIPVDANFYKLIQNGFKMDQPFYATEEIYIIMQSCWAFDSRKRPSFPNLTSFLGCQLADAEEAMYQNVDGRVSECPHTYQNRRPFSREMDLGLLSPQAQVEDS
Summary of the method: as §1

[10] = molecular target: hERG potassium ion channel (Homo sapiens, UniProt Q12809); experiment: hERG inhibition
phosphorylation of FLT3 = experiment: Western blot analysis of kinase inhibition; type: cell-based; conditions: Fig. 2B
Summary of the method: as §3

[11] = test system: samples from patients with MDS/MPN; experiment: Ex vivo cell viability assay; type: cell-based; conditions: Homo sapiens, read-out: median IC50
Summary of the method: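 Freshly isolated patient mononuclear cells (peripheral blood or bone marrow) were plated at 10,000 cells/well. They were given a seven-point, 3-fold dilution series from 10 to 0.0137 µmol/L, made from DMSO stocks, and incubated 3 days. Growth was read by MTS; absorbance was background-subtracted and normalised to untreated wells. IC50 was obtained per sample and the median taken.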

[12] = test system: FLT3-mutant AML cell lines and the PDGFR-α mutant EOL-1 cell line; experiment: Apoptosis by PARP cleavage; type: cell-based, human; conditions: all 3 FLT3-mutant AML cell lines and EOL-1
Summary of the method: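 Cells were treated with DMSO vehicle or test compound for 1 or 24 h, then lysed. Apoptosis was assessed by Western blot for PARP cleavage.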

CYP3A4 = CYP3A4 (Homo sapiens, UniProt P08684); experiment: Metabolism studies; type: in vitro ADME
Sequence of CYP3A4 (P08684 whole entry): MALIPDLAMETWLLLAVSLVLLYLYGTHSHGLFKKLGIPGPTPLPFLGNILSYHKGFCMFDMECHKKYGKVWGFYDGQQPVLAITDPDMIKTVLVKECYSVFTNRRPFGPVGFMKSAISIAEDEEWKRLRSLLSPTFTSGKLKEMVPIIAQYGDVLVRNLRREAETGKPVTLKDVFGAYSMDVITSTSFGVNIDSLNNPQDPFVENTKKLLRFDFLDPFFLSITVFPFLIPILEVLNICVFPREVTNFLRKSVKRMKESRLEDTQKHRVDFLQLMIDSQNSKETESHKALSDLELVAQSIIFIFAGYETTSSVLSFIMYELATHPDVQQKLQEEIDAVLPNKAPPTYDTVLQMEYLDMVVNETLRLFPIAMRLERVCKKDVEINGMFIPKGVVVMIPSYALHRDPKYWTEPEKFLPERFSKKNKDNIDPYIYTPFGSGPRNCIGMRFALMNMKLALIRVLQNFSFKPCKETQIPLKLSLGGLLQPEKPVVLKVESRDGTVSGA

TEC = TEC (Homo sapiens, UniProt P42680); experiment: RBC enzymatic assay, ATP at Km; type: biochemical
Sequence of TEC (P42680 whole entry): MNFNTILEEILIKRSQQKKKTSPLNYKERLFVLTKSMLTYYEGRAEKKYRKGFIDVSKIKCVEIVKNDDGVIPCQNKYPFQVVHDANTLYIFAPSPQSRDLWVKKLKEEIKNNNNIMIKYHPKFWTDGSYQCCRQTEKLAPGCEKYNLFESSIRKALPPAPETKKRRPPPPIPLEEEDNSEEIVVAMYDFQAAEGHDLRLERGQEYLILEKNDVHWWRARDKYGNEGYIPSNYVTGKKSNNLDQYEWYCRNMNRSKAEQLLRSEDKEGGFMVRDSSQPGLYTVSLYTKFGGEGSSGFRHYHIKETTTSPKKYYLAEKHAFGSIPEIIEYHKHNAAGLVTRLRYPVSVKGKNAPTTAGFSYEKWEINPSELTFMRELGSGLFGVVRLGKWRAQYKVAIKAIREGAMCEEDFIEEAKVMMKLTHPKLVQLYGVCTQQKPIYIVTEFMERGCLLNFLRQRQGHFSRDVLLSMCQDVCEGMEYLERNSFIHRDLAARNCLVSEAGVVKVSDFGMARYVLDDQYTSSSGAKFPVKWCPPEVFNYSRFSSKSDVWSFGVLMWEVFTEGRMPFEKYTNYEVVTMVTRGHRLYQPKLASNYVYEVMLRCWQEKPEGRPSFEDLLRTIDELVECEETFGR
Summary of the method: as §1

FLT3 = FLT3 (Homo sapiens, UniProt P36888); experiment: Plasma inhibition assay; conditions: phase I doses yielding plasma concentrations up to 1 μmol/L
Sequence of FLT3 (P36888 27-993): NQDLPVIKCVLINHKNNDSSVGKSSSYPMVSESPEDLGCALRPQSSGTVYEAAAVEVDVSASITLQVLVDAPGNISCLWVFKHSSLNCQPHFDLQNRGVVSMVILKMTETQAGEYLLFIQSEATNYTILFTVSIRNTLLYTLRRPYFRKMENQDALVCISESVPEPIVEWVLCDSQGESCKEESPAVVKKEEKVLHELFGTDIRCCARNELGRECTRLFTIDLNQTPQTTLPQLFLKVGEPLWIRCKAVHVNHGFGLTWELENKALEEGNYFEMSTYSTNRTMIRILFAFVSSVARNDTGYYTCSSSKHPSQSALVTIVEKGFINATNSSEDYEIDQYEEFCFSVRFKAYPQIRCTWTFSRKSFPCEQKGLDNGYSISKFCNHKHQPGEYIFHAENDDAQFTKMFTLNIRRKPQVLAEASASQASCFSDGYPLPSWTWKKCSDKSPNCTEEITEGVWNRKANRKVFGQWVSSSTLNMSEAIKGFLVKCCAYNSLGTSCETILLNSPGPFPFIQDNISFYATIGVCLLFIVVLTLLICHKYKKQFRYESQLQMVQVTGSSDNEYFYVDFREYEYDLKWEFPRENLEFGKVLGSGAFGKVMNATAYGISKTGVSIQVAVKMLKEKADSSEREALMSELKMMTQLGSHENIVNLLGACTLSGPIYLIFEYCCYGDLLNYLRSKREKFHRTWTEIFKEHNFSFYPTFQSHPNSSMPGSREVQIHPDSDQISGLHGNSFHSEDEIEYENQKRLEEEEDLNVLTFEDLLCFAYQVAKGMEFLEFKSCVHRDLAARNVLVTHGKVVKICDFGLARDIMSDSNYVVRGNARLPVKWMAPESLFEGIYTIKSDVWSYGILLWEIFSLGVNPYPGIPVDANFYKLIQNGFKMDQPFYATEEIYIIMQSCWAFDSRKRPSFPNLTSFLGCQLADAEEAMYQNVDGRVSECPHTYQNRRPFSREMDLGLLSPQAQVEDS

FLT3 ITD/F691L = FLT3 ITD/F691L (Homo sapiens, UniProt P36888, F691L/ITD); experiment: DiscoverX KINOMEscan competition binding
Sequence of FLT3 ITD/F691L (P36888 564-993 F691L): as the sequence (P36888 564-993, change not shown) above, with F128L counted along it

FLT3– ITD = FLT3– ITD (Homo sapiens, UniProt P36888, ITD); experiment: DiscoverX KINOMEscan competition binding
Sequence of FLT3– ITD (P36888 564-993, change not shown): as the sequence (P36888 564-993, change not shown) above

SMILES: CC1(COc2ccc3c(c2)ncn3-c2ccc3cccc(N4CCC(N)CC4)c3n2)COC1 [Crenolanib, crenolanib]
- IC50 (Ba/F3 cells FLT3- ITD): 38 ± 8 nM
- IC50 [1]: 286 ± 9 nM
- IC50 [2]: 37 ± 13 nM
- IC50 (Ba/F3 cells FLT3 D835Y): 831 ± 195 nM

SMILES: CCc1nc(C(N)=O)c(Nc2ccc(N3CCC(N4CCN(C)CC4)CC3)c(OC)c2)nc1NC1CCOCC1 [Gilteritinib, gilteritinib]
- event-free survival [3]: 2.8 months
- response rate [3]: 34%
- IC50 (Ba/F3 cells FLT3- ITD): 28 ± 2 nM
- IC50 [1]: 96 ± 6 nM
- IC50 [2]: 9 ± 5 nM
- IC50 (Ba/F3 cells FLT3 D835Y): 521 ± 68 nM

SMILES: Cc1cnc(-c2ccc(-c3ccc(NC(=O)Nc4c(F)cc(F)cc4F)cc3F)c3c2C(=O)NC3)[nH]1 [luxeptinib, Luxeptinib]
- tolerability in phase I trial [4]: generally well tolerated
- involvement of CYP3A5 in metabolism (CYP3A5): involved in the metabolism
- IC50 (ERBB): > 1000 nM
- hematologic, cardiovascular or other organ toxicities [5]: No hematologic, cardiovascular or other organ toxicities were observed
- mice with tumor growth completely suppressed out to 120 days ([6]; 300 mg/kg twice a day, oral gavage, 28 days): 10 of 11
- weight loss or clinically apparent adverse events ([6]; doses up to 300 mg/kg twice a day, mice): No weight loss or clinically apparent adverse events
- Inhibition of tumor growth ([6]; lowest dose of 20 mg/kg/day, oral, 28 days): apparent
- response of regrown tumors to second 28-day treatment ([6]; re-treatment at 300 mg/kg twice a day, 100 and 300 mg/kg groups): All tumors that regrew in these two groups responded
- effect on QTc or any other parameter of heart function [7]: no effect
- IC50 (MOLM-13): 0.395 nM
- Kd (FLT3 D833Q (TKD)): 6.4 nM
- IC50 (HEL92.1.7): 4690 nM
- phosphorylation of downstream ERK1/2 [8]: reduces the phosphorylation
- IC50 [9]: 94.5 nM
- IC50 (EOL-1): 0.045 nM
- IC50 (THP-1): 2970 nM
- fold more potent than quizartinib (Ba/F3 cells FLT3- ITD; FLT3-ITD in the Ba/F3 system): 4 fold
- IC50 (Ba/F3 cells FLT3- ITD): 1 ± 0.2 nM
- phosphorylation of downstream STAT5 (phosphorylation of STAT5): reduces the phosphorylation
- IC50 (FLT3-ITD; FLT3-ITD, recombinant kinase with ATP concentration at the Km): 0.8 nM
- fold lower inhibitory concentration for recombinant FLT-ITD than WT FLT3 (FLT3-ITD; recombinant kinases): 10 fold
- inhibition of hERG potassium ion channel [10]: did not inhibit
- phosphorylation of FLT3 (phosphorylation of FLT3): potently reduces the phosphorylation
- IC50 [1]: 9 ± 1 nM
- IC50 [11]: < 200 nM
- IC50 [2]: 22 ± 9 nM
- concentration inducing apoptosis (PARP cleavage) [12]: ≤ 5 nmol/L
- involvement of CYP3A4 in metabolism (CYP3A4): involved in the metabolism
- IC50 (TEC): 139 nM
- IC50 (Ba/F3 cells FLT3 D835Y): 6 ± 0.4 nM
- inhibition of FLT3 in a plasma inhibition assay (FLT3): almost complete inhibition
- Kd (FLT3 ITD/F691L): 16 nM
- Kd (FLT3– ITD): 3.1 nM
